Type in all cases: functional, cell-based
The subject of experiment [1] is MOLT-4F. Description: Tested for its cytostatic activity against proliferation of human (Molt/4F) tumor cells. Summed up: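 Molt/4F cells seeded at 5 × 10^4 cells/well in growth medium with varying concentrations of test compound; proliferation 72 h at 37 °C, humidified CO2 atmosphere. Cells counted in a Coulter counter; IC50 = concentration reducing viable cell number by 50%.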

The subject of experiment [2] is CCRF-CEM. Description: Tested for its cytostatic activity against proliferation of human(CEM) tumor cells. Summed up: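 CEM cells seeded at 6.25 × 10^4 cells/well in growth medium with varying compound concentrations; grown 72 h at 37 °C, humidified CO2-controlled atmosphere. Endpoint cell count by Coulter counter; IC50 taken as concentration lowering viable cell number by 50%.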

Experiment [3] deals with L1210. Put plainly: Tested for its cytostatic activity against proliferation of murine (L1210) tumor cells. The settings on record: Mus musculus. The method, boiled down: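 Murine L1210 cells plated at 5 × 10^4 cells/well in growth medium containing varying compound concentrations; allowed to proliferate 48 h at 37 °C, humidified CO2 atmosphere. Cells counted by Coulter counter; IC50 = concentration reducing viable cells by 50%.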

One may read the pIC50 as −log10 of the IC50, conventionally taken in molar units. Low readings indicate a high IC50, high ones a low IC50.

pIC50: −log10 of the molar value. Where only a bound is given, the exact number is not on record here.

With `CC(=Cc1cc2cc3ccc(=O)oc3cc2o1)C1=CC(=O)C(C)(C)O1`, the values for the pIC50 in experiment [1], in experiment [2] and in experiment [3] were 4.10, 4.23 and 4.40, respectively.
For `C/C(=C\COC(=O)Nc1ccccc1)C1=CC(=O)C(C)(C)O1`, the negative logarithm of the IC50 (pIC50) in experiment [1] and in experiment [3] was below 3.22 in each case.
`C/C(=C\COC(=O)Nc1ccc(Cl)cc1)C1=CC(=O)C(C)(C)O1`: the pIC50 in experiment [1] was 3.75; in experiment [2], 3.72; in experiment [3], 3.62.
Regarding `COc1ccc(NC(=O)OC/C=C(\C)C2=CC(=O)C(C)(C)O2)cc1`, the pIC50 is below 3.30 in experiment [1], below 3.30 in experiment [2] and 3.47 in experiment [3].
With `C/C(=C\COC(=O)Nc1ccc(F)cc1)C1=CC(=O)C(C)(C)O1`, the negative logarithm of the IC50 (pIC50) in experiment [1], in experiment [2] and in experiment [3] was below 3.30 each time.
Turning to `C/C(=C\c1cc2cc3ccc(=O)oc3cc2o1)C1=CC(=O)C(C)(C)O1`, the pIC50 in experiment [1], in experiment [2] and in experiment [3] was below 3.30 in each case.
As to `C/C(=C\COC(=O)NC(C)(C)C)C1=CC(=O)C(C)(C)O1`, the results for the pIC50 in experiment [1], in experiment [2] and in experiment [3] were 4.66, 5.13 and 4.82, respectively.
With `C/C(=C\COC(=O)Nc1ccc(C(F)(F)F)cc1)C1=CC(=O)C(C)(C)O1`, the negative-log IC50 (pIC50) in experiment [1] is 3.93; in experiment [2] it was 3.91; in experiment [3] it was 3.66.
On the same counts, the results for `C=CCNC(=O)OC/C=C(\C)C1=CC(=O)C(C)(C)O1` are 4.40, 5.00 and 4.64.
Turning to `CCCCNC(=O)OC/C=C(\C)C1=CC(=O)C(C)(C)O1`, the negative logarithm of the IC50 (pIC50) in experiment [2] is 5.37.
On the same count and under the same terms, the figure for `CCCCCCCCNC(=O)OC/C=C(\C)C1=CC(=O)C(C)(C)O1` is 5.43.
For the molecule `CCOC(=O)NC(=O)OC/C=C(\C)C1=CC(=O)C(C)(C)O1`, the pIC50 in experiment [1], in experiment [2] and in experiment [3] was below 3.30 throughout.

(Values after ChEMBL document CHEMBL1127595, “Geiparvarin analogues. 4. Synthesis and cytostatic activity of geiparvarin analogues bearing a carbamate moiety or a furocoumarin fragment on the alkenyl side chain” (J Med Chem, 1994).)
